Data: ChEMBL document CHEMBL3526126, “Amide hydrolysis of a novel chemical series of microsomal prostaglandin E synthase-1 inhibitors induces kidney toxicity in the rat” (Drug Metab Dispos, 2013)
Converted amounts (≈) assume the structure as drawn.

What was measured:
[1] = AUC (0 to 24 hrs) in Sprague-Dawley rat at 2000 umol/kg, po qd administered for 7 days measured on day 7; format: ADME, organism-based; parameters: time < 24 hr, dose 2000 umol/kg, route oral; conditions: plasma
Summary of the method: (§1)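 Toxicity study 2: 2 female satellite rats per dose group. Dosing was once daily by oral gavage (10 ml/kg) for 7 days. Tail-vein EDTA blood was taken at 2, 4, 6, 7 and 24 h on day 1 and on day 7, then chilled and centrifuged to plasma. Parent and M1 were quantified by LC-MS/MS, with M1 measured in negative electrospray mode.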

[2] = Cmax in Sprague-Dawley rat at 2000 umol/kg, po qd administered for 7 days measured on day 7; format: ADME, organism-based; parameters: dose 2000 umol/kg, route oral; conditions: in vivo; summary of the method: as §1
[3] = Cmax in Sprague-Dawley rat at 500 umol/kg, po qd administered for 7 days measured on day 7; format: ADME, organism-based; parameters: dose 500 umol/kg, route oral; conditions: in vivo; summary of the method: as §1
Rattus norvegicus [4] = test: Drug level in Wistar Hannover rat treated with [14C]-AZ'7847 at 500 umol/kg, po qd administered for 7 days measured on day 7 by radio monitoring method; format: ADME, organism-based; conditions: in vivo, 168 h
[5] = AUC (0 to 24 hrs) in Wistar Hannover rat at 2000 umol/kg, po qd measured on day 1; conditions: plasma
Rattus norvegicus [6] = test: Toxicity in Wistar Hannover rat kidney assessed as histopathogical changes at 500 to 2000 umol/kg, po qd administered for 7 days measured on day 8 by hematoxylin/eosin staining-based light microscopic analysis; format: organism-based; conditions: in vivo, 168 h
Summary of the method: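 Wistar Hannover rats, about 8 weeks old, were gavaged once daily (10 ml/kg) for 7 days. One day after the last dose they were killed by carotid exsanguination under isoflurane/oxygen. Kidneys were fixed in buffered formalin, embedded in paraffin, sectioned, stained with hematoxylin and eosin, and examined by light microscopy.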

Rattus norvegicus [7] = test: Toxicity in Wistar Hannover rat kidney assessed as increase in plasma urea level at 500 to 2000 umol/kg, po qd administered for 7 days measured on day 7; format: organism-based; conditions: in vivo, 168 h
Summary of the method: (§2)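 Wistar Hannover rats, about 8 weeks old, were acclimatized about 2 weeks and randomized by body weight. Dosing was by oral gavage (10 ml/kg) once daily for 7 days, with vehicle controls. At the end of dosing, plasma (lithium heparin) was taken from the orbital plexus under isoflurane/oxygen anaesthesia, and urea and creatinine were measured.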

Rattus norvegicus [8] = test: Toxicity in Wistar Hannover rat kidney assessed as crystals in urine at 500 to 2000 umol/kg, po qd administered for 7 days measured on day 7; format: organism-based; conditions: in vivo, 168 h
[9] = AUC (0 to 24 hrs) in Sprague-Dawley rat at 500 umol/kg, po qd administered for 7 days measured on day 7; format: ADME, organism-based; parameters: dose 500 umol/kg, time < 24 hr, route oral; conditions: plasma; summary of the method: as §1
[10] = Cmax in Wistar Hannover rat at 2000 umol/kg, po qd measured on day 1; conditions: in vivo
Rattus norvegicus [11] = test: Toxicity in Wistar Hannover rat kidney assessed as increase in plasma creatinine level at 500 to 2000 umol/kg, po qd administered for 7 days measured on day 7; format: organism-based; conditions: in vivo, 168 h; summary of the method: as §2
[12] = Cmax in Wistar Hannover rat at 500 umol/kg, po qd measured on day 1; conditions: in vivo
[13] = AUC (0 to 24 hrs) in Wistar Hannover rat at 500 umol/kg, po qd measured on day 1; conditions: plasma
[14] = Solubility in rat urine at pH 7 after 5 hrs; format: physicochemical
Summary of the method: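 Samples in rat urine at pH 7.0 were incubated at 37°C for 5 hours. They were analysed by HPLC on a C18 column with photodiode array and single mass detection.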

Rattus norvegicus [15] = test: Drug metabolism in Wistar Hannover rat assessed as formation of benzene-1,2-disulfonamide metabolite M1 in plasma at 500 umol/kg, po qd administered for 7 days measured on day 7 by radio monitoring method; format: ADME, organism-based; conditions: in vivo, 168 h
[16] = AUC (0 to 24 hrs) in Sprague-Dawley rat at 900 umol/kg, po qd measured on day 1; format: ADME, organism-based; parameters: time < 24 hr, dose 900 umol/kg, route oral; conditions: plasma
Summary of the method: (§3)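 Toxicity study 3: 5 female animals per dose group for TK. The compound was given as a solution in 15% (w/v) hydroxypropyl-β-cyclodextrin in 0.2 M meglumine, by oral gavage (10 ml/kg) once daily for 14 days. Blood was microsampled at 2, 4, 6, 7 and 24 h on day 1 and on the last dosing day. Parent only was measured, not M1.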

Rattus norvegicus [17] = test: Toxicity in Wistar Hannover rat kidney assessed as increase in plasma urea level at 435 to 900 umol/kg, po qd administered for 14 days measured on day 14; format: organism-based; conditions: in vivo, 336 h
Summary of the method: (§4)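 Female Wistar Hannover rats (10 per group), about 8 weeks old, were dosed by oral gavage (10 ml/kg) once daily for 14 days. The compound was given as a solution in 15% (w/v) hydroxypropyl-β-cyclodextrin in 0.2 M meglumine. At the end of dosing, plasma (lithium heparin) was taken from the orbital plexus under isoflurane/oxygen anaesthesia for plasma chemistry.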

[18] = AUC (0 to 24 hrs) in Sprague-Dawley rat at 435 umol/kg, po qd measured on day 1; format: ADME, organism-based; parameters: dose 435 umol/kg, time < 24 hr, route oral; conditions: plasma; summary of the method: as §3
Rattus norvegicus [19] = test: Toxicity in Wistar Hannover rat kidney assessed as change in plasma chemistry parameter at 435 umol/kg, po qd administered for 14 days measured on day 14; format: organism-based; conditions: in vivo, 336 h; summary of the method: as §4
Rattus norvegicus [20] = test: Toxicity in Wistar Hannover rat kidney assessed as increase in plasma creatinine level at 435 to 900 umol/kg, po qd administered for 14 days measured on day 14; format: organism-based; conditions: in vivo, 336 h, in the assay text read “900 umol/kg” for “435 to 900 umol/kg”; summary of the method: as §4
[21] = Cmax in Sprague-Dawley rat at 900 umol/kg, po qd administered for 14 days measured on day 14; format: ADME, organism-based; parameters: dose 900 umol/kg, route oral; conditions: in vivo; summary of the method: as §3
Rattus norvegicus [22] = test: Toxicity in Wistar Hannover rat kidney assessed as crystals in urine at 435 to 900 umol/kg, po qd administered for 14 days measured on day 14; format: organism-based; conditions: in vivo, 336 h
[23] = AUC (0 to 24 hrs) in Sprague-Dawley rat at 900 umol/kg, po qd administered for 14 days measured on day 14; format: ADME, organism-based; parameters: dose 900 umol/kg, time < 24 hr, route oral; conditions: plasma; summary of the method: as §3
[24] = Drug metabolism in cryopreserved human hepatocytes assessed as amide hydrolysis at 1 to 10 uM by LC-MS analysis; format: ADME, cell-based, Hepatocyte
Summary of the method: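 Hepatocytes at 1 × 10^6 cells/ml in William's medium incubated at 37°C with gentle shaking under 5% CO2. Substrate was at […]. Metabolites were analysed by LC-MS.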

[25] = Cmax in Sprague-Dawley rat at 10 umol/kg, po qd measured on day 1; format: ADME, organism-based; parameters: dose 10 umol/kg, route oral; conditions: in vivo
Summary of the method: (§5)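 Single-dose PK in male Sprague-Dawley rats (n = 3). Plasma was profiled over time for parent and for the amide-hydrolysis metabolite M1, and AUC0–24 and Cmax were derived. The dosing protocol follows earlier work.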

[26] = AUC (0 to 24 hrs) in Sprague-Dawley rat at 10 umol/kg, po qd measured on day 1; format: ADME, organism-based; parameters: dose 10 umol/kg, time < 24 hr, route oral; conditions: plasma; summary of the method: as §5
[27] = Cmax in Sprague-Dawley rat at 435 umol/kg, po qd administered for 14 days measured on day 14; format: ADME, organism-based; parameters: dose 435 umol/kg, route oral; conditions: in vivo; summary of the method: as §3
[28] = AUC (0 to 24 hrs) in Sprague-Dawley rat at 435 umol/kg, po qd administered for 14 days measured on day 14; format: ADME, organism-based; parameters: dose 435 umol/kg, time < 24 hr, route oral; conditions: plasma; summary of the method: as §3
[29] = Cmax in Sprague-Dawley rat at 900 umol/kg, po qd measured on day 1; format: ADME, organism-based; parameters: dose 900 umol/kg, route oral; conditions: in vivo; summary of the method: as §3
[30] = Cmax in Sprague-Dawley rat at 435 umol/kg, po qd measured on day 1; format: ADME, organism-based; parameters: dose 435 umol/kg, route oral; conditions: in vivo; summary of the method: as §3

NS(=O)(=O)c1ccccc1S(N)(=O)=O
AUC at 24 h [1]: 1250 µM·h
Cmax [2]: 80 µM
Cmax [3]: 70 µM
Drug metabolism (Rattus norvegicus [4]): metabolite_detected
AUC(0-t) at 24 h [5]: 1150 µM·h
Activity (Rattus norvegicus [6]): Non-toxic
Activity (Rattus norvegicus [7]): Non-toxic
Activity (Rattus norvegicus [8]): Toxic
AUC at 24 h [9]: 1300 µM·h
Cmax [10]: 66 µM
Activity (Rattus norvegicus [11]): Non-toxic
Cmax [12]: 57 µM
AUC(0-t) at 24 h [13]: 1080 µM·h
solubility at 5 h [14]: 83 µM (≈ 19.6 µg/mL)

NS(=O)(=O)c1ccccc1S(=O)(=O)N[14C](=O)c1ccc(C#Cc2ccccc2)cc1
Drug metabolism (Rattus norvegicus [15]): metabolite_detected

Cc1cc(C(=O)NS(=O)(=O)c2ccccc2S(N)(=O)=O)ccc1C#CC1CCC1
AUC(0-t) at 24 h [16]: 5030 µM·h
Activity (Rattus norvegicus [17]): Toxic
AUC(0-t) at 24 h [18]: 2220 µM·h
Activity (Rattus norvegicus [19]): Non-toxic
Activity (Rattus norvegicus [20]): Toxic
Cmax [21]: 480 µM
Activity (Rattus norvegicus [22]): Toxic
AUC at 24 h [23]: 5000 µM·h
Drug metabolism [24]: metabolite_not_detected
Cmax [25]: 11 µM
AUC(0-t) at 24 h [26]: 58 µM·h
Cmax [27]: 415 µM
AUC at 24 h [28]: 2520 µM·h
Cmax [29]: 540 µM
Cmax [30]: 375 µM
